Experiments:
Type in all cases: functional
[1] = tested on: SNB-75; experiment: Anticancer activity against human SNB75 cells after 48 hrs; details: SNB-75, 48 h
Method in brief: (§1)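 NCI 60-line panel protocol with a 48 h incubation. Per line: GI50 = concentration giving 50% decrease in net cell growth; TGI = total growth inhibition; LC50 = net 50% loss of initial cells. When the level was not reached or was exceeded, the value is given as greater or less than the highest or lowest concentration tested.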

[2] = tested on: KM12; experiment: Anticancer activity against human KM12 cells after 48 hrs; details: KM12, 48 h
Method in brief: (§2)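 NCI Drug Evaluation Branch 60-cell-line screen across leukemia, melanoma, lung, colon, CNS, ovarian, renal, prostate and breast panels. The incubation period is 48 h. Parameters are derived from dose–response data: GI50 is the concentration giving 50% decrease in net growth, TGI is total growth inhibition, and LC50 is net 50% loss of initial cells. Values beyond the tested range are reported as greater or less than the maximum or minimum concentration.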

[3] = tested on: Rattus norvegicus; experiment: Antiinflammatory activity in Wistar rat assessed as inhibition of carrageenan-induced hind paw edema at 20 mg/kg, po administered 30 mins before carrageenan challenge measured after 5 hrs by plethysmometer
Method in brief: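 Wistar rats of either sex, 150–175 g, fasted 16 h, n = 6 per group. Compound given orally at 20 mg/kg as a suspension in 1% CMC in water (10 mL/kg); controls got vehicle only. After 30 min, 0.1 mL of 1% carrageenan in saline was injected subplantar into the left hind paw. Paw volume was measured by plethysmometer at 0, 3 and 5 h. Inhibition = (1 − Vt/Vc) × 100, reported as mean ± SEM.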

[4] = tested on: SK-MEL-2; experiment: Anticancer activity against human SK-MEL-2 cells after 48 hrs; details: SK-MEL-2, 48 h; method in brief: as §1
[5] = tested on: CAKI-1; experiment: Anticancer activity against human Caki1 cells after 48 hrs; details: CAKI-1, 48 h; method in brief: as §2
[6] = tested on: SNB-19; experiment: Anticancer activity against human SNB19 cells after 48 hrs; details: SNB-19, 48 h; method in brief: as §1
[7] = tested on: RXF 393; experiment: Anticancer activity against human RXF393 cells after 48 hrs; details: RXF 393, 48 h; method in brief: as §1
[8] = tested on: SK-MEL-28; experiment: Anticancer activity against human SK-MEL-28 cells after 48 hrs; details: SK-MEL-28, 48 h; method in brief: as §1
[9] = tested on: A498; experiment: Anticancer activity against human A498 cells after 48 hrs; details: A498, 48 h; method in brief: as §2
[10] = tested on: NCI-H23; experiment: Anticancer activity against human NCI-H23 cells after 48 hrs; details: NCI-H23, 48 h; method in brief: as §1
[11] = tested on: RPMI-8226; experiment: Anticancer activity against human RPMI8226 cells after 48 hrs; details: RPMI-8226, 48 h; method in brief: as §1
[12] = tested on: SW-620; experiment: Anticancer activity against human SW620 cells after 48 hrs; details: SW-620, 48 h; method in brief: as §1
[13] = tested on: OVCAR-5; experiment: Anticancer activity against human OVCAR5 cells after 48 hrs; details: OVCAR-5, 48 h; method in brief: as §1
[14] = tested on: LOX IMVI; experiment: Anticancer activity against human LOXIMVI cells after 48 hrs; method in brief: as §2
[15] = tested on: UACC-62; experiment: Anticancer activity against human UACC62 cells after 48 hrs; details: UACC-62, 48 h
Method in brief: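 NCI ~60 human tumour cell line panel with a 48 h incubation. GI50 is the concentration giving a 50% fall in net growth, TGI gives total growth inhibition, and LC50 gives a net 50% loss of initial cells. An effect not reached or exceeded is reported as greater or less than the highest or lowest concentration tested.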

[16] = tested on: HOP-62; experiment: Anticancer activity against human HOP62 cells after 48 hrs; details: HOP-62, 48 h; method in brief: as §2
[17] = tested on: OVCAR-3; experiment: Anticancer activity against human OVCAR3 cells after 48 hrs; details: OVCAR-3, 48 h; method in brief: as §1
[18] = tested on: COLO 205; experiment: Anticancer activity against human COLO205 cells after 48 hrs; details: COLO 205, 48 h; method in brief: as §2
[19] = tested on: BT-549; experiment: Anticancer activity against human BT549 cells after 48 hrs; details: BT-549, 48 h; method in brief: as §2
[20] = tested on: SF-268; experiment: Anticancer activity against human SF268 cells after 48 hrs; details: SF-268, 48 h; method in brief: as §1
[21] = tested on: HL-60(TB); experiment: Anticancer activity against human HL-60(TB) cells after 48 hrs; details: HL-60, 48 h
Method in brief: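 NCI 60-cell-line panel protocol: cells exposed to compound for 48 h. Initial one-dose screen at 10⁻⁵ M. GI50 = concentration giving 50% decrease in net cell growth. TGI = concentration giving total growth inhibition. LC50 = concentration giving net 50% loss of initial cells at the end of incubation. A value not reached or exceeded is reported as greater or less than the highest or lowest concentration tested.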

[22] = tested on: OVCAR-4; experiment: Anticancer activity against human OVCAR4 cells after 48 hrs; details: OVCAR-4, 48 h; method in brief: as §1
[23] = tested on: SK-OV-3; experiment: Anticancer activity against human SKOV3 cells after 48 hrs; details: SK-OV-3, 48 h; method in brief: as §1
[24] = tested on: NCI-H322M; experiment: Anticancer activity against human NCI-H322M cells after 48 hrs; method in brief: as §1
[25] = tested on: NCI-H522; experiment: Anticancer activity against human NCI-H522 cells after 48 hrs; details: NCI-H522, 48 h; method in brief: as §1
[26] = tested on: NCI/ADR-RES; experiment: Anticancer activity against human NCI/ADR-RES cells after 48 hrs; method in brief: as §1
[27] = tested on: OVCAR-8; experiment: Anticancer activity against human OVCAR8 cells after 48 hrs; details: OVCAR-8, 48 h; method in brief: as §1
[28] = read-out: LC50 (the source's name)

SMILES: Cc1cc(O)c(C2=NN(c3ccc(S(N)(=O)=O)cc3)C(/C=C/c3ccccc3)C2)cc1Cl (centres undefined)
- GI50 [1]: 3.39 µM
- TGI [1]: 16.1 µM
- CC50 [1, 28]: 44.4 µM
- GI50 [2]: 11.7 µM
- LC50 (concentration causing net 50% loss of initial cells) [2]: > 100 µM
- TGI [2]: 34.8 µM
- inhibition in vivo at 20 mg/kg [3]: 71.4%
- GI50 [4]: 16.8 µM
- LC50 [4]: > 100 µM
- TGI [4]: 58.2 µM
- GI50 [5]: 15.3 µM
- LC50 (concentration giving 50% net loss of initial cells) [5]: > 100 µM
- TGI [5]: 87.7 µM
- GI50 [6]: 7.84 µM
- TGI [6]: 19.9 µM
- CC50 [6, 28]: 44.7 µM
- GI50 [7]: 6.69 µM
- LC50 [7]: 52.6 µM
- TGI [7]: 20.2 µM
- GI50 [8]: 10.9 µM
- TGI [8]: 23.8 µM
- CC50 [8, 28]: 52 µM
- GI50 [9]: 14.9 µM
- TGI [9]: 42.4 µM
- CC50 [9, 28]: > 100 µM
- GI50 [10]: 1.68 µM
- LC50 (concentration killing 50% of initial cells) [10]: 35.4 µM
- TGI [10]: 12.5 µM
- GI50 [11]: 4.95 µM
- LC50 (concentration for net 50% loss of initial cells) [11]: 0.575 µM
- TGI [11]: 20.6 µM
- GI50 [12]: 11.7 µM
- TGI [12]: 31.3 µM
- CC50 [12, 28]: 84 µM
- GI50 [13]: 3.18 µM
- LC50 [13]: 38.3 µM
- TGI [13]: 14.7 µM
- GI50 [14]: 3.94 µM
- TGI [14]: 16.2 µM
- CC50 [14, 28]: 40.3 µM
- GI50 [15]: 2.89 µM
- LC50 [15]: 34 µM
- TGI [15]: 11.4 µM
- GI50 [16]: 3.94 µM
- LC50 (concentration for 50% net loss of initial cells) [16]: 37.5 µM
- TGI [16]: 14.1 µM
- GI50 [17]: 11.5 µM
- LC50 (concentration giving 50% net loss of initial cells) [17]: 70.2 µM
- TGI [17]: 28.4 µM
- GI50 [18]: 10.4 µM
- LC50 (concentration giving net 50% loss of initial cells) [18]: 47 µM
- TGI [18]: 22.1 µM
- GI50 [19]: 6.12 µM
- TGI [19]: 21.3 µM
- CC50 [19, 28]: 54.5 µM
- GI50 [20]: 5.63 µM
- LC50 (concentration killing 50% of initial cells) [20]: 46.7 µM
- TGI [20]: 19.5 µM
- GI50 [21]: 68.3 µM
- LC50 [21]: > 100 µM
- TGI [21]: 100 µM
- GI50 [22]: 3.74 µM
- LC50 [22]: 48.6 µM
- TGI [22]: 18.9 µM
- GI50 [23]: 5.52 µM
- TGI [23]: 17.9 µM
- CC50 [23, 28]: 42.7 µM
- GI50 [24]: 5.73 µM
- LC50 (net 50% loss of initial cells) [24]: > 100 µM
- TGI [24]: 27.5 µM
- GI50 [25]: 4.62 µM
- LC50 (concentration killing 50% of initial cells) [25]: 61.8 µM
- TGI [25]: 19.4 µM
- GI50 [26]: 9.26 µM
- TGI [26]: 22.7 µM
- CC50 [26, 28]: 53 µM
- GI50 [27]: 3.03 µM
- TGI [27]: 20.2 µM
- CC50 [27, 28]: 91.7 µM

— ChEMBL document CHEMBL1914430, “Synthesis of some new 1,3,5-trisubstituted pyrazolines bearing benzene sulfonamide as anticancer and anti-inflammatory agents” (Bioorg Med Chem Lett, 2011)
